High-throughput results (PubChem BioAssay)
This is a sample that favours compounds with a hit; in the whole collection about 2.3% have one here.
TRPC4 PAM: positive allosteric modulators of TRPC4, primary screen, cell-based, mouse TRPC4beta, HEK293 mu-opioid, Fluo-4 calcium | Short transient receptor potential channel 4 (Mus musculus), Q9QUQ5 | DAMGO EC20, Fluo-4 Ca2+ flux; hits give high values | B-score at 10 µM | actives 0.42% (n = 310,000) | AID 2227, 2009;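 active = B-score of calcium response area above 5 SD of library B-scores, with initial fluorescence ratio within 5 SD of library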;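 also: B-score of integrated fluorescence ratio over time as area under calcium response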
Target sequence (Q9QUQ5 whole entry, looked up): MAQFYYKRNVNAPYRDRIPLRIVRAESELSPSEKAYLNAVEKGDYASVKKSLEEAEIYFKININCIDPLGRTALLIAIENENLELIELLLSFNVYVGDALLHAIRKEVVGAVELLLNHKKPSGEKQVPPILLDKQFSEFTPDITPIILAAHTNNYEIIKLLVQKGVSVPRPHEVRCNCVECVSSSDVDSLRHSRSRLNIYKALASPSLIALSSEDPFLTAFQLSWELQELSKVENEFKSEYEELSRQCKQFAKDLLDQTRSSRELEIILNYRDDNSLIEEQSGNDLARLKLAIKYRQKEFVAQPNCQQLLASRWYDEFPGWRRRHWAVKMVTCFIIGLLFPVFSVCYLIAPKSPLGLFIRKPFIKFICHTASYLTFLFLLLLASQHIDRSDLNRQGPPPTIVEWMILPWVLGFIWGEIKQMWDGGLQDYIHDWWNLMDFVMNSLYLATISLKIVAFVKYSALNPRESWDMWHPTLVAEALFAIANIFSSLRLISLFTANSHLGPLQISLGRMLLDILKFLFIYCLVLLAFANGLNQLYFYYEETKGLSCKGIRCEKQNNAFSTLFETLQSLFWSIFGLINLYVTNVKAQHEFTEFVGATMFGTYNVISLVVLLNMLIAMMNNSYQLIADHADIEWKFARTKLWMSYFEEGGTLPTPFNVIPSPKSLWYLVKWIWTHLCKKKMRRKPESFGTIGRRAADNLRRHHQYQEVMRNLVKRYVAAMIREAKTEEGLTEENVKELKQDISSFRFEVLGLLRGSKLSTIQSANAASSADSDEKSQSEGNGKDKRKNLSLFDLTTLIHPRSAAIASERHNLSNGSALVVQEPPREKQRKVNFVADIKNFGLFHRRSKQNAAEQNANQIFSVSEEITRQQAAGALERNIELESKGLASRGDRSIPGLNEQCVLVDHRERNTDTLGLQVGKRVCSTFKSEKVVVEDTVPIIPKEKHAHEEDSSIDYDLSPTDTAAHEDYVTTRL
TRPC6 inhibitor: mouse TRPC6 channel inhibitors, primary screen, cell-based, HEK293, membrane potential dye | ACh-evoked depolarization; hits give low values | Short transient receptor potential channel 6 (Mus musculus), Q61143 | actives 1.1% (n = 310,000) | AID 2553, 2010 | B-score at 10 µM;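 active = B-score under library mean minus 3 SD, initial fluorescence not abnormally high, positive integrated signal ratio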;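 also: B-score derived from integrated fluorescence ratio over the kinetic read; more negative B-score means stronger inhibition of depolarization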
TRPC6 act: mouse TRPC6 channel activators, primary screen, cell-based, HEK293, membrane potential dye. HEK293-TRPC6 membrane potential dye fluorescence; hits give high values. actives 0.13% (n = 310,000). AID 2550, 2010. B-score at 10 µM. Short transient receptor potential channel 6 (Mus musculus), Q61143;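 active = B-score of the integrated fluorescence ratio above library mean plus 3 SD, and starting fluorescence ratio within library mean plus 5 SD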;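 also: higher score means more depolarization so channel activation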
TRPC4 agonist: activators of mouse TRPC4 channel, primary screen, Fluo4 calcium, HEK293 TRPC4beta/mu-opioid cells | Short transient receptor potential channel 4 (Mus musculus), Q9QUQ5 | Fluo4 calcium fluorescence; hits give high values | B-score at 10 µM | actives 0.49% (n = 310,000) | AID 2237, 2010;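 active = B-score above 5 SD of library B-scores, and initial fluorescence ratio not above library mean plus 5 SD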;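 also: positive B-score marks a calcium rise read as TRPC4 activation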
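Material: HEK293 stable line with TRPC4beta plus mu-opioid receptor; technique: Fluo4 calcium-sensitive dye fluorescence, kinetic, 1 Hz baseline; timing: Fluo4 dye loading 45 min at room temperature, 110 s recording; controls: assay buffer as low control, maximal DAMGO as high control; read-out: integrated baseline-normalised fluorescence ratio, converted to per-well B score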
TRPC4 inh: inhibitors of mouse TRPC4 channel, primary screen, Fluo4 calcium, HEK293 TRPC4beta/mu-opioid cells. actives 0.39% (n = 300,000). B-score at 10 µM. AID 2247, 2010. DAMGO-evoked Fluo4 calcium flux; hits give low values;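 active = B-score over 3 SD under the library average, no early fluorescence shift, positive overall ratio signal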
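Assay system: Stable TRPC4beta/mu-opioid receptor HEK293 cells | Reagent: DAMGO in two steps, submaximal then maximal | Compound dosing: Single concentration per test compound | Signal: Fluo4 Ca2+ flux fluorescence | Evaluation: Per-well B score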
TRPC4 sel inh 2: mouse TRPC4 off-target activity of TRPC6 inhibitors, second screen | actives 42% (n = 920) | AID 2776 | shares compounds with TRPC6 inhibitor | inhibition, % at 10 µM | HEK293 TRPC4/MOR, membrane potential dye fluorescence; channel activated by saturating DAMGO dose;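 active = compounds whose fluorescence signal differed from control wells by over 3 SD, either direction, in both duplicate plates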
TRPC4 spec: mouse TRPC4 modulation by TRPC6 hits, confirmation, selectivity assay for TRPC6 inhibitor project, cell-based, HEK293 TRPC4/mu-opioid, membrane potential dye; shares compounds with TRPC6 inhibitor; membrane potential fluorescence; activity change, negative = inhibition, % at 10 µM; actives 61% (n = 920); AID 2777, 2010;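 active = rise or fall in signal beyond 3 SD of buffer-only wells in both replicate plates, either sign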;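 also: integrated kinetic ratio of fluorescence range over baseline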
HEK293 MPD ctr 2-1: nonspecific membrane potential effects, parental HEK293, confirmation, counter-screen for TRPC6 inhibitor project, cell-based, second counter screen; shares compounds with TRPC6 inhibitor; parental HEK293 membrane potential dye fluorescence; maximal acetylcholine challenge after compound addition; signal change vs control, % at 10 µM; actives 31% (n = 920); AID 2779, 2010;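 active = membrane potential signal moving either way by over 3 SD of the maximum-effect control, in both duplicate plates, meaning non-specific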
HEK293 MPD ctr-1: membrane potential modulation in parental HEK293, confirmation, counter-screen for TRPC6 inhibitor project, cell-based; shares compounds with TRPC6 inhibitor; parental HEK293 membrane potential dye fluorescence; membrane potential signal change, % at 10 µM; actives 60% (n = 920); AID 2780, 2010;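 active = membrane potential signal shifting up or down by more than 3 SD of buffer-only wells, on both duplicate plates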
HEK293 MPD ctr-2: parental HEK293 membrane potential modulation, confirmation, counter-screen for TRPC6 modulator project, cell-based; actives 51% (n = 2,400); shares compounds with TRPC6 inhibitor; membrane potential signal change, % at 10 µM; membrane potential dye fluorescence;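 active = membrane potential signal moves up or down beyond 5 SD from buffer-only wells, on both duplicate plates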
HEK293 MPD ctr 2-2: parental HEK293 nonspecific activity of TRPC6 modulators, second screen; membrane potential dye fluorescence; after compound, maximal acetylcholine stimulation; AID 488926; inhibition, % at 10 µM; actives 14% (n = 2,400); shares compounds with TRPC6 inhibitor;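 active = membrane potential signal drops by more than 5 SD from the mean control signal, in both duplicate plates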;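 also: plate controls were acetylcholine ECmax control wells for no effect and buffer only wells for full effect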
TRPC4 ctr mod: TRPC4 modulation by TRPC6 hit compounds, confirmation, selectivity assay for TRPC6 modulator project, cell-based, HEK293 TRPC4/mu-opioid, membrane potential dye, mouse | percent change from control (negative = decrease, positive = increase), % at 10 µM | shares compounds with TRPC6 inhibitor | actives 69% (n = 2,400) | AID 488927, 2010 | membrane potential fluorescence;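 active = membrane potential signal moved up or down beyond 5 SD of buffer control wells, in both duplicate plates, actives on both sides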;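 also: plate controls were assay buffer wells for no effect and DAMGO maximal-effect wells for full effect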
TRPC4/MOR inh 2: second selectivity test of TRPC6 modulators against mouse TRPC4; HEK293 TRPC4/mu-opioid, membrane potential dye fluorescence; stimulated with maximal-effect DAMGO; inhibition, % at 10 µM; shares compounds with TRPC6 inhibitor; actives 55% (n = 2,400);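 active = drop in membrane potential signal beyond 5 SD of the control wells in both duplicate plates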;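 also: TRPC4 counter screen for TRPC6 hits run under conditions tuned for TRPC6 not TRPC4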
TRPC6 block conf: mouse TRPC6 channel inhibitors, confirmation, HEK293 cells, membrane potential dye, duplicate; shares compounds with TRPC6 inhibitor; ACh-evoked depolarization; inhibition, % at 10 µM; actives 43% (n = 3,300); AID 488960, 2010;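 active = fluorescence ratio falls more than 5 SD below the full-stimulation control mean, in both duplicate runs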;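 also: integrated fluorescence ratio of peak minus minimum over baseline after agonist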
TRPC6 act conf: mouse TRPC6 channel activators, confirmation, HEK293 cells, membrane potential dye, duplicate. activation, % at 10 µM. AID 488961, 2010. actives 11% (n = 2,800). HEK293-TRPC6 membrane potential dye fluorescence, FDSS. shares compounds with TRPC6 inhibitor;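 active = ratio signal rise beyond 5 SD above unstimulated control wells' mean, seen in both duplicate runs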;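 also: plate controls were buffer EC0 wells for no effect and acetylcholine ECmax response for full effect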
Active calls of the source: *; i = inactive; · = no result shown; + = active, no number.

SMILES	TRPC4 PAM	TRPC6 inhibitor	TRPC6 act	TRPC4 agonist	TRPC4 inh	HEK293 MPD ctr-2	HEK293 MPD ctr 2-2	TRPC4 ctr mod	TRPC4/MOR inh 2	TRPC6 block conf	TRPC6 act conf	others
O=c1c2ccccc2nc(CNCc2ccco2)n1-c1ccc(F)cc1	i	i	i	i	i	·	·	·	·	·	·
C[n+]1c2ccccc2nc2ccc(NCCO)cc21	i	-7.42*	i	i	i	-114.5%*	133.0%*	-36.5%*	50.5%*	66.5%*	i
CCCCc1nc(N2CCNCC2)c(C#N)c2c1CSC(C)(C)C2	i	-7.79*	i	i	i	·	·	·	·	i	i	TRPC4 sel inh 2=44.5%*;TRPC4 spec=i;HEK293 MPD ctr 2-1=i;HEK293 MPD ctr-1=0.9%*
CCCCCCCSc1cc(OC)c(CCNC)cc1OC	i	-5.09*	i	i	i	i	i	i	49.5%*	43.0%*	i
O=C(COc1ccc(Cl)cc1)N(c1ccccc1Cl)C1CN2CCC1CC2 (stereo not drawn)	i	-5.26*	i	i	i	131.5%*	i	26.0%*	51.5%*	i	·
COc1ccc(-[n+]2c(-c3ccccc3)cc(-c3ccc(C)cc3)cc2-c2ccccc2)cc1	i	-9.12*	i	i	i	·	·	·	·	70.4%*	·	TRPC4 sel inh 2=i;TRPC4 spec=16.9%*;HEK293 MPD ctr 2-1=i;HEK293 MPD ctr-1=17.5%*
O=[N+]([O-])c1ccc(N2CCNCC2)cc1Sc1ccccn1	i	i	i	i	i	·	·	·	·	·	·
CCCCn1c(O)c(C(=O)/C=C/c2c[nH]c3ccccc23)c(=O)[nH]c1=O	i	i	247*	i	i	941.0%*	i	586.0%*	i	i	212.5%*
C[N+]1(C)C2CCC1CC(OC(=O)C(CO)c1ccccc1)C2 (stereo not drawn)	i	-8.46*	i	i	i	·	·	·	·	101.7%*	i	TRPC4 sel inh 2=i;TRPC4 spec=i;HEK293 MPD ctr 2-1=-31.5%*;HEK293 MPD ctr-1=i
CCc1nnc(NS(=O)(=O)c2ccc(N=Cc3c(O)n(-c4ccc(Cl)cc4)c(=O)[nH]c3=O)cc2)s1	i	i	i	i	i	·	·	·	·	·	·
Cc1ccccc1NP(=O)(Oc1ccccc1F)Oc1ccccc1F	i	i	i	i	i	·	·	·	·	·	·
CCCC/C(=N/O)c1c(C)[nH]c2ccccc12	i	-9.52*	i	i	i	·	·	·	·	i	i	TRPC4 sel inh 2=i;TRPC4 spec=-13.0%*;HEK293 MPD ctr 2-1=i;HEK293 MPD ctr-1=-142.5%*
Cc1c(N=Nc2c(O)[nH]c(=S)[nH]c2=O)c(=O)n(-c2ccccc2)n1C	i	i	i	i	i	·	·	·	·	·	·
CCCCCSc1cc(OC)c(CCNC)cc1OC	i	-6.03*	i	i	i	i	i	12.5%*	28.5%*	i	i
Cc1ccc(CNC2=NCCS2)cc1	i	i	i	i	i	·	·	·	·	·	·
C#CC[N+]1(C)C2CCC1CC(O)C2 (stereo not drawn)	i	i	i	i	i	·	·	·	·	·	·
Nc1c2c(nc3sc4c(c13)CCCC4)CCCC2	i	-5.9*	i	i	i	i	i	-8.0%*	61.5%*	i	i
c1ccc(C2NCCc3[nH]cnc32)cc1 (stereo not drawn)	i	i	i	i	i	·	·	·	·	·	·
Cc1ccc(-c2nc3ccccc3c(=O)n2-c2cccc(C)n2)cc1	i	-6.01*	i	i	i	i	i	i	i	i	i
CNCC(O)c1cc(OCc2ccccc2)c(OCc2ccccc2)cc1F (stereo not drawn)	i	i	i	i	i	·	·	·	·	·	·
CCN(CC)c1ccc(/C=C/[N+](=O)[O-])cc1	i	i	55.5*	105*	i	+	+	386.0%*	32.0%*	·	433.5%*
C[N+]1(C)C2CCC1CC(OC(=O)c1ccccc1)C2 (stereo not drawn)	i	i	i	i	i	·	·	·	·	·	·
CCCn1cc(CN2CCCC(C(=O)c3cccc(OC)c3)C2)c(C)n1 (stereo not drawn)	i	i	i	i	i	·	·	·	·	·	·
